Each block holds one compound with its values, some of them ahead of it.
How the values were obtained:
[1] = target: T1, Hepatocyte growth factor receptor (Homo sapiens, UniProt P08581); experiment: Inhibition of purified recombinant c-Met after 60 mins by ELISA
[2] = target: Hepatocyte growth factor receptor (Mus musculus) (UniProt P16056); experiment: Inhibition of TPR-MET autophosphorylation in mouse NIH3T3 cells after 4 hrs by Western blotting; format: cell-based
How it was run: (§1)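 Exponentially growing cells were treated with compound for 4 h at 37 °C and lysed in SDS sample buffer. Lysates were run on 10% SDS-PAGE and blotted to nitrocellulose. Blots were probed for phospho-c-Met and total c-Met, with GAPDH as loading control, and detected by ECL.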

[3] = target: Hepatocyte growth factor receptor (Mus musculus) (UniProt P16056); experiment: Inhibition of TPR-MET autophosphorylation in mouse BaF3 cells after 4 hrs by Western blotting; format: cell-based; how it was run: as §1
[4] = tested on: BaF3; experiment: Antiproliferative activity against mouse BAF3 cells expressing TPR-Met after 72 hrs in absence of IL-3; format: functional, cell-based; conditions: BaF3, 72 h
How it was run: (§2)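 Cells were seeded and exposed next day to a range of compound concentrations for 72 h. Proliferation was read by sulforhodamine B or MTT assay, and IC50 derived.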

[5] = tested on: BaF3; experiment: Antiproliferative activity against mouse BAF3 cells expressing TPR-Met after 72 hrs in presence of IL-3; format: functional, cell-based; conditions: BaF3, 72 h; how it was run: as §2
[6] = tested on: NIH3T3; experiment: Antiproliferative activity against mouse NIH/3T3 cells after 72 hrs; format: functional, cell-based; conditions: NIH3T3, 72 h; how it was run: as §2
[7] = tested on: NIH3T3; experiment: Antiproliferative activity against mouse NIH/3T3 cells expressing TPR-Met after 72 hrs; format: functional, cell-based; conditions: NIH3T3, 72 h; how it was run: as §2
[8] = target: T1, Hepatocyte growth factor receptor; experiment: Inhibition of purified recombinant c-Met at 10 uM after 60 mins by ELISA
[9] = Tmax in mouse at 20 mg/kg, po; format: ADME, organism-based; set-up: dose 20 mg/kg, route oral; conditions: in vivo
[10] = Clearance in mouse at 2.5 mg/kg, iv; format: ADME, organism-based; set-up: dose 2.5 mg/kg, route intravenous; conditions: in vivo
How it was run: (§3)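 Single iv dose to mice in DMSO/Tween 80/normal saline vehicle, reduced to 2.5 mg/kg because of poor solubility. Clearance and half-life were taken from plasma concentration-time data. Average of three runs.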

[11] = Cmax in mouse at 20 mg/kg, po; format: ADME, organism-based; set-up: dose 20 mg/kg, route oral; conditions: in vivo
How it was run: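 Oral 20 mg/kg single dose to mice, vehicle DMSO/Tween 80/normal saline. Cmax was read from the plasma concentration-time profile. Average of three runs.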

[12] = Volume of distribution at steady state in mouse at 2.5 mg/kg, iv; format: ADME, organism-based; set-up: dose 2.5 mg/kg, route intravenous; conditions: in vivo, read-out: Vdss
[13] = Oral bioavailability in mouse at 20 mg/kg; format: ADME, organism-based; conditions: in vivo
[14] = Half life in mouse at 2.5 mg/kg, iv; format: ADME, organism-based; set-up: dose 2.5 mg/kg, route intravenous; conditions: in vivo; how it was run: as §3
[15] = AUC (0 to infinity) in mouse at 20 mg/kg, po; format: ADME, organism-based; set-up: dose 20 mg/kg, route oral, time infinity; conditions: plasma
How it was run: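 Mice dosed orally at 20 mg/kg in DMSO/Tween 80/normal saline vehicle; plasma concentration-time profile used to derive AUC0-∞. Values are the average of three runs.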

[16] = tested on: MCF7; experiment: Antiproliferative activity against human MCF7 cells after 72 hrs; conditions: MCF7, 72 h
[17] = tested on: MDA-MB-231; experiment: Antiproliferative activity against human MDA-MB-231 cells after 72 hrs; conditions: MDA-MB-231, 72 h
[18] = tested on: MKN-45; experiment: Antiproliferative activity against human MKN45 cells after 72 hrs; conditions: MKN-45, 72 h
[19] = tested on: SNU1; experiment: Antiproliferative activity against human SNU1 cells after 72 hrs; conditions: SNU1, 72 h
[20] = tested on: NCI-H1993; experiment: Antiproliferative activity against human NCI-H1993 cells after 72 hrs; conditions: NCI-H1993, 72 h
[21] = tested on: SNU-5; experiment: Antiproliferative activity against human SNU5 cells after 72 hrs; conditions: SNU-5, 72 h
[22] = tested on: BXPC-3; experiment: Antiproliferative activity against human BxPC3 cells after 72 hrs; conditions: BXPC-3, 72 h
[23] = tested on: NCI-H441; experiment: Antiproliferative activity against human NCI-H441 cells after 72 hrs; conditions: NCI-H441, 72 h
[24] = Clearance in mouse at 10 mg/kg, iv; format: ADME, organism-based; set-up: dose 10 mg/kg, route intravenous; conditions: in vivo
How it was run: (§4)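 Single iv dose of 10 mg/kg to mice, vehicle DMSO/Tween 80/normal saline. Clearance and half-life were derived from plasma concentration-time data. Average of three runs.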

[25] = Volume of distribution at steady state in mouse at 10 mg/kg, iv; format: ADME, organism-based; set-up: dose 10 mg/kg, route intravenous; conditions: in vivo, read-out: Vdss
[26] = Half life in mouse at 10 mg/kg, iv; format: ADME, organism-based; set-up: dose 10 mg/kg, route intravenous; conditions: in vivo; how it was run: as §4

Chain of Hepatocyte growth factor receptor (Mus musculus) (P16056 whole entry): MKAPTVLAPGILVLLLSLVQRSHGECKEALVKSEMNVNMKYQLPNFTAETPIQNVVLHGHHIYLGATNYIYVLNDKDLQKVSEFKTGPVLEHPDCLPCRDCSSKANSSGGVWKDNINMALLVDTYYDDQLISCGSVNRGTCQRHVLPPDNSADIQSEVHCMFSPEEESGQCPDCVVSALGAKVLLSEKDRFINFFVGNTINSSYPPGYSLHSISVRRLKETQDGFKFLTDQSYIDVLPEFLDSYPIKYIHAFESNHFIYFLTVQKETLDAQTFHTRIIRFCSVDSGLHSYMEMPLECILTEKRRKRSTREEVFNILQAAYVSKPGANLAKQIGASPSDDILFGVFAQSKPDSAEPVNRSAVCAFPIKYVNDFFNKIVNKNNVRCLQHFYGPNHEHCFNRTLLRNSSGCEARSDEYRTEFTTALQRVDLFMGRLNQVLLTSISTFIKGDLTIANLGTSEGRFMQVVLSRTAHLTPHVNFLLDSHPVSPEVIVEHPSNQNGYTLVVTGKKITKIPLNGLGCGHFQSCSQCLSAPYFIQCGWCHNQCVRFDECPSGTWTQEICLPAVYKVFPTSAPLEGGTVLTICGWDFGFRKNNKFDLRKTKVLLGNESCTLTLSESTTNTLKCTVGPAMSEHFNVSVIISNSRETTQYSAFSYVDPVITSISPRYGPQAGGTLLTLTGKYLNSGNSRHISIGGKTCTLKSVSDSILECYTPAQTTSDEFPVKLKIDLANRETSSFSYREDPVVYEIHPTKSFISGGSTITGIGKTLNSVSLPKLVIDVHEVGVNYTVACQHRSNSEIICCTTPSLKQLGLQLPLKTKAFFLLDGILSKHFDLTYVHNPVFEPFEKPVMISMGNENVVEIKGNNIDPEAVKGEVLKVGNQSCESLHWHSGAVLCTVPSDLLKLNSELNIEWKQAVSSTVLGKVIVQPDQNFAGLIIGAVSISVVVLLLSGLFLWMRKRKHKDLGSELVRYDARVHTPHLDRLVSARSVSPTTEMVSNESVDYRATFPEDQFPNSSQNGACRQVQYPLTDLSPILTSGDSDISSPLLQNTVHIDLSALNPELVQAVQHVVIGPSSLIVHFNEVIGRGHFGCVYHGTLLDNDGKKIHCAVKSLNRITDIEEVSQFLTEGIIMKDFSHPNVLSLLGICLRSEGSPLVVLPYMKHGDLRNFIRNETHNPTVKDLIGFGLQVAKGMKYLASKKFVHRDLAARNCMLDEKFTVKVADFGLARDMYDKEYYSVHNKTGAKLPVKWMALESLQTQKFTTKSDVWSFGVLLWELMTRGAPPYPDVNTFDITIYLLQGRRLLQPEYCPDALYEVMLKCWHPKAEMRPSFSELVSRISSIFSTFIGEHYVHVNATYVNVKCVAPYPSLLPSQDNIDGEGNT
T1 sequence (P08581 whole entry): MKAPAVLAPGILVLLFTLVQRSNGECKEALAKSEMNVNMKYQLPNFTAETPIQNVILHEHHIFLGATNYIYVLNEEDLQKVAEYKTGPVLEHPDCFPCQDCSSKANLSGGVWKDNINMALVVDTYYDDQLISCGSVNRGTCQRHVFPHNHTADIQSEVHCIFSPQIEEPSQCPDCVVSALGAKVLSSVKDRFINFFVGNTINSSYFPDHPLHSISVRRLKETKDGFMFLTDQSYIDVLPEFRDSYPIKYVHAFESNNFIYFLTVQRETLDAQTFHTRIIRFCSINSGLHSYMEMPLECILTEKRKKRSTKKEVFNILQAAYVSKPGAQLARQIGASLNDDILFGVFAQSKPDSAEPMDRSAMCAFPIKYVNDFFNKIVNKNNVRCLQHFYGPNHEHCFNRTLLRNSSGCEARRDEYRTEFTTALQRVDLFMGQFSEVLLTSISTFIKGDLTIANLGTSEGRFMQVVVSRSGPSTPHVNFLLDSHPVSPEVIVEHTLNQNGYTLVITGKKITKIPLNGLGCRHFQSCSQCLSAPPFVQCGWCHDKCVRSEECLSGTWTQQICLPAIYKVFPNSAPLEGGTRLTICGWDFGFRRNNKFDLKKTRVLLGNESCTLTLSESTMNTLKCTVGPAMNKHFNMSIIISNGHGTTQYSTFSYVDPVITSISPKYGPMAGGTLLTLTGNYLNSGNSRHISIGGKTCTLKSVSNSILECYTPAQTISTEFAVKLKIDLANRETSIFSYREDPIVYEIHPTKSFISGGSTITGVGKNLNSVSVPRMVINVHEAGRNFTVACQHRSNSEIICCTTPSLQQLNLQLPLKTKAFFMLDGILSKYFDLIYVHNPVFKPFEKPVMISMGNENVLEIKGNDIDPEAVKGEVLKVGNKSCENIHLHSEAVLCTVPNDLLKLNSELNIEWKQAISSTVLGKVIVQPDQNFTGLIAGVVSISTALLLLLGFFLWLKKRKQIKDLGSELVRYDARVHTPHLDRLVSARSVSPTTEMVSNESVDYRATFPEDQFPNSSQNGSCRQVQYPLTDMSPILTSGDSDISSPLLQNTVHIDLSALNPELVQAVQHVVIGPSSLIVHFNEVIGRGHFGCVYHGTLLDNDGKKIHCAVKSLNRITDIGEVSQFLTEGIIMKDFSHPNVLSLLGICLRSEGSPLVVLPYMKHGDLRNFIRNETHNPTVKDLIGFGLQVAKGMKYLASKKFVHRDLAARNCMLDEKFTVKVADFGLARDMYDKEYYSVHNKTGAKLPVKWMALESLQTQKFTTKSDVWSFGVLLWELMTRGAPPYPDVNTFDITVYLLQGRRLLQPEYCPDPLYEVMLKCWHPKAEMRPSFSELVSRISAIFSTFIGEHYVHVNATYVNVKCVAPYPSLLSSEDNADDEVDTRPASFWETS

SMILES: CN1CCN(c2cnc3cccc(-c4cccs4)c3c2)CC1
IC50 [1]: 14300 nM

SMILES: CN1CCN(c2cnc3cccc(-c4ccc5ccccc5c4)c3c2)CC1
IC50 [1]: 5800 nM

SMILES: CC(C)(C)OC(=O)N1CCN(c2cnc3cc(C(F)(F)F)cc(NCc4cccc([N+](=O)[O-])c4)c3c2)CC1
IC50 [1]: 10.6 nM

SMILES: CN1CCN(c2cnc3cccc(NS(=O)(=O)c4cccc([N+](=O)[O-])c4)c3c2)CC1
IC50 [1]: 3440 nM

SMILES: CN1CCN(c2cnc3cccc(NCc4cccc([N+](=O)[O-])c4)c3c2)CC1
IC50 [1]: 166 nM

SMILES: CC(=O)N1CCN(c2cnc3cccc(NC(=S)Nc4cccc([N+](=O)[O-])c4)c3c2)CC1
inhibition [8]: 13.9%

SMILES: CN1CCN(c2cnc3cccc(NC(=S)Nc4cccc([N+](=O)[O-])c4)c3c2)CC1
inhibition [8]: 12.4%

SMILES: CN1CCN(c2cnc3cccc(NC(=O)c4cccn(-c5ccc(F)cc5)c4=O)c3c2)CC1
IC50 [1]: 5300 nM

SMILES: CN1CCN(c2cnc3cccc(OC(=O)c4cccc([N+](=O)[O-])c4)c3c2)CC1
inhibition [8]: 7.3%

SMILES: O=[N+]([O-])c1cccc(CNc2cc(C(F)(F)F)cc3ncc(N4CCN(S(=O)(=O)C5CC5)CC4)cc23)c1
inhibition [2]: Dose-dependent effect
IC50 [1]: 0.84 nM
inhibition [3]: Dose-dependent effect
IC50 [4]: 500 nM
IC50 [5]: ≥ 50 µM
IC50 [6]: ≥ 50 µM
IC50 [7]: 1.4 µM

SMILES: CC(=O)N1CCN(c2cnc3cccc(NS(=O)(=O)c4cccc([N+](=O)[O-])c4)c3c2)CC1
IC50 [1]: 2560 nM

SMILES: CC(=O)N1CCN(c2cnc3cccc(NC(=O)Nc4cccc([N+](=O)[O-])c4)c3c2)CC1
IC50 [1]: 22400 nM

SMILES: CCN1CCN(c2cnc3cc(NCc4cccc([N+](=O)[O-])c4)cc(C(F)(F)F)c3c2)CC1
inhibition [8]: 46.6%

SMILES: CN1CCN(c2cnc3cccc(OC(=O)c4cccn(-c5ccc(F)cc5)c4=O)c3c2)CC1
inhibition [8]: 12.6%

SMILES: CN1CCN(c2cnc3cccc(-c4ccc(F)cc4)c3c2)CC1
inhibition [8]: 29.9%

SMILES: CN1CCN(c2cnc3cccc(OCc4cccc(C#N)c4)c3c2)CC1
IC50 [1]: 12300 nM

SMILES: CN1CCN(c2cnc3cccc(-c4cccc(O)c4)c3c2)CC1
inhibition [8]: 30.7%

SMILES: Cc1[nH]c(/C=C2\C(=O)Nc3ccc(S(=O)(=O)N(C)c4cccc(Cl)c4)cc32)c(C)c1C(=O)N1CCN(C)CC1
IC50 [1]: 14 nM
IC50 [16]: 6.2 µM
IC50 [17]: 11 µM
IC50 [18]: 1300 nM
IC50 [19]: 7 µM
IC50 [20]: 7.3 µM
IC50 [21]: 800 nM
IC50 [4]: 530 nM
IC50 [5]: 6.4 µM
IC50 [22]: 16 µM
IC50 [6]: ≥ 50 µM
IC50 [23]: 13 µM
IC50 [7]: 6.5 µM

SMILES: CN1CCN(c2cnc3cccc(OS(=O)(=O)c4cccc([N+](=O)[O-])c4)c3c2)CC1
IC50 [1]: 1200 nM

SMILES: CN1CCN(c2cnc3cccc(-c4ccco4)c3c2)CC1
IC50 [1]: 12700 nM

SMILES: CN1CCN(c2cnc3cccc(OCc4cccc(F)c4)c3c2)CC1
inhibition [8]: 25.8%

SMILES: CC(=O)N1CCN(c2cnc3cccc(NCc4cccc([N+](=O)[O-])c4)c3c2)CC1
IC50 [1]: 110 nM

SMILES: CN1CCN(c2cnc3cccc(OCc4cccc([N+](=O)[O-])c4)c3c2)CC1
IC50 [1]: 140 nM

SMILES: CN1CCN(c2cnc3cccc(NC(=O)Nc4cccc([N+](=O)[O-])c4)c3c2)CC1
inhibition [8]: 25.2%

SMILES: CN1CCN(c2cnc3cccc(-c4cccc([N+](=O)[O-])c4)c3c2)CC1
IC50 [1]: 2300 nM

Further lines, with some results ahead:

IC50 [1]: 3.4 nM
SMILES: O=[N+]([O-])c1cccc(CNc2cc(C(F)(F)F)cc3ncc(N4CCCCC4)cc23)c1

inhibition [2]: Dose-dependent effect
IC50 [1]: 0.72 nM
inhibition [3]: Dose-dependent effect
IC50 [4]: 4200 nM
IC50 [5]: ≥ 50 µM
SMILES: O=[N+]([O-])c1cccc(CNc2cc(C(F)(F)F)cc3ncc(N4CCOCC4)cc23)c1
IC50 [6]: ≥ 50 µM
IC50 [7]: 4 µM

IC50 [1]: 450 nM
SMILES: CN1CCN(c2cnc3cc(C(F)(F)F)cc(NCc4cccc(F)c4)c3c2)CC1

inhibition [2]: Dose-dependent effect
IC50 [1]: 1.01 nM
inhibition [3]: Dose-dependent effect
IC50 [4]: 370 nM
IC50 [5]: 10.1 µM
SMILES: CCN1CCN(c2cnc3cc(C(F)(F)F)cc(NCc4cccc([N+](=O)[O-])c4)c3c2)CC1
IC50 [6]: 13.2 µM
IC50 [7]: 2.6 µM

IC50 [1]: 5.6 nM
SMILES: CCN1CCN(c2cnc3cc(C(F)(F)F)cc(NCc4cccc(C#N)c4)c3c2)CC1

inhibition [2]: Dose-dependent effect
IC50 [1]: 0.82 nM
inhibition [3]: Dose-dependent effect
Tmax [9]: 79.8 min
clearance [10]: 43.3 mL/min/kg
Cmax [11]: 59.3 ng/mL
Vd [12]: 1.72 L/kg
IC50 [4]: 8800 nM
bioavailability [13]: 3.7%
IC50 [5]: ≥ 50 µM
half-life [14]: 58.2 min
AUC(0-inf) [15]: 366 ng·h/mL
SMILES: CS(=O)(=O)N1CCN(c2cnc3cc(C(F)(F)F)cc(NCc4cccc([N+](=O)[O-])c4)c3c2)CC1
IC50 [6]: ≥ 50 µM
IC50 [7]: 2.2 µM

IC50 [1]: 2.2 nM
SMILES: O=[N+]([O-])c1cccc(CNc2cc(C(F)(F)F)cc3ncc(N4CCNCC4)cc23)c1

IC50 [1]: 43 nM
SMILES: COC(=O)N1CCN(c2cnc3cc(C(F)(F)F)cc(NCc4cccc([N+](=O)[O-])c4)c3c2)CC1

IC50 [1]: 10000 nM
SMILES: CCN1CCN(c2cnc3cc(C(F)(F)F)cc(NCc4ccc(F)cc4)c3c2)CC1

IC50 [1]: 4.4 nM
SMILES: O=C(O)CN1CCN(c2cnc3cc(C(F)(F)F)cc(NCc4cccc([N+](=O)[O-])c4)c3c2)CC1

IC50 [1]: 160 nM
SMILES: CN1CCN(c2cnc3cc(C(F)(F)F)cc(NCc4cccnc4)c3c2)CC1

inhibition [8]: 8.9%
SMILES: CN1CCN(c2cnc3cc(NCc4cccc([N+](=O)[O-])c4)cc(C(F)(F)F)c3c2)CC1

IC50 [1]: 230 nM
SMILES: CCN1CCN(c2cnc3cc(C(F)(F)F)cc(NCc4cccc(O)c4)c3c2)CC1

IC50 [1]: 2.7 nM
SMILES: CN1CCN(c2cnc3cc(C(F)(F)F)cc(OCc4cccc([N+](=O)[O-])c4)c3c2)CC1

IC50 [1]: 99 nM
SMILES: CN1CCN(c2cnc3cc(C(F)(F)F)cc(NS(=O)(=O)c4cccc([N+](=O)[O-])c4)c3c2)CC1

inhibition [2]: Dose-dependent effect
IC50 [1]: 0.77 nM
inhibition [3]: Dose-dependent effect
clearance [24]: 40.5 mL/min/kg
Tmax [9]: 30 min
Vd [25]: 1.36 L/kg
Cmax [11]: 279 ng/mL
IC50 [4]: 1400 nM
bioavailability [13]: 8.2%
IC50 [5]: 14.1 µM
AUC(0-inf) [15]: 700 ng·h/mL
half-life [26]: 67.8 min
SMILES: CCOC(=O)CN1CCN(c2cnc3cc(C(F)(F)F)cc(NCc4cccc([N+](=O)[O-])c4)c3c2)CC1
IC50 [6]: ≥ 50 µM
IC50 [7]: 5.9 µM

From ChEMBL document CHEMBL1765011, “Synthesis and c-Met kinase inhibition of 3,5-disubstituted and 3,5,7-trisubstituted quinolines: identification of 3-(4-acetylpiperazin-1-yl)-5-(3-nitrobenzylamino)-7- (trifluoromethyl)quinoline as a novel anticancer agent” (J Med Chem, 2011)
